Data from ChEMBL document CHEMBL1221233, “4''-O-(omega-Quinolylamino-alkylamino)propionyl derivatives of selected macrolides with the activity against the key erythromycin resistant respiratory pathogens” (2010).
In brackets after ≈: the same amount, converted by molar mass.

Key:
Type in all cases: functional
Haemophilus influenzae = assay: Antibacterial activity against Haemophilus influenzae ATCC 49247 by broth microdilution method
Outline: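 MIC by broth microdilution following CLSI guidelines, expressed in units of lg/mL. Twofold dilutions prepared in 96-well plates. H. influenzae grown on Mueller-Hinton chocolate agar before testing.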

Staphylococcus aureus [1] = assay: Antibacterial activity against efflux-mediated macrolide-resistance Staphylococcus aureus PK1 by broth microdilution method
Outline: (§1)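 Staphylococci were grown on Mueller-Hinton agar and then tested by CLSI-guideline broth microdilution against two-fold serial dilutions of compound. The result was recorded as the minimum inhibitory concentration.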

Staphylococcus aureus [2] = assay: Antibacterial activity against inducible resistance to macrolide, licosamide and streptogramin Staphylococcus aureus 90256 by broth microdilution method; outline: as §1
Streptococcus pyogenes [3] = assay: Antibacterial activity against constitutive MLS resistance sStreptococcus pyogenes 166 GR-Micro by broth microdilution method
Outline: (§2)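 MIC by CLSI broth microdilution. In the streptococcal medium, 5% horse serum replaced lysed blood. Compounds were tested as two-fold serial dilutions. Strains were first grown on Columbia agar with 5% sheep blood. The MIC was read as the lowest concentration inhibiting growth.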

Streptococcus pyogenes [4] = assay: Antibacterial activity against efflux-mediated macrolide-resistance Streptococcus pyogenes 2 Finland by broth microdilution method; outline: as §2
Streptococcus pneumoniae [5] = assay: Antibacterial activity against efflux-mediated macrolide-resistance Streptococcus pneumoniae Ci137 by broth microdilution method; outline: as §2
Streptococcus pneumoniae [6] = assay: Antibacterial activity against inducible resistance to macrolide and constitutive resistance to lincosamide Streptococcus pneumoniae 134 GR M by broth microdilution method; outline: as §2
Streptococcus pneumoniae [7] = assay: Antibacterial activity against constitutive MLS resistance Streptococcus pneumoniae 58 by broth microdilution method; outline: as §2

Compound | MIC (Haemophilus influenzae) | MIC (Staphylococcus aureus [1]) | MIC (Staphylococcus aureus [2]) | MIC (Streptococcus pyogenes [3]) | MIC (Streptococcus pyogenes [4]) | MIC (Streptococcus pneumoniae [5]) | MIC (Streptococcus pneumoniae [6]) | MIC (Streptococcus pneumoniae [7])
CC[C@H]1OC(=O)[C@H](C)[C@@H](O[C@H]2C[C@@](C)(OC)[C@@H](OC(=O)CCN(C)CCNc3cc4c(=O)c(C(=O)O)cn(C5CC5)c4cc3Cl)[C@H](C)O2)[C@H](C)[C@@H](O[C@@H]2O[C@H](C)C[C@H](N(C)C)[C@H]2O)[C@](C)(O)C[C@@H](C)CN(C)[C@H](C)[C@H]2OC(=O)O[C@@]21C | 4 µg/mL (≈ 3.43 µM) | 1 µg/mL (≈ 0.858 µM) | 2 µg/mL (≈ 1.72 µM) | 1 µg/mL (≈ 0.858 µM) | ≤ 0.125 µg/mL | ≤ 0.125 µg/mL | 2 µg/mL (≈ 1.72 µM) | 1 µg/mL (≈ 0.858 µM)
CC[C@H]1OC(=O)[C@H](C)[C@@H](O[C@H]2C[C@@](C)(OC)[C@@H](OC(=O)CCNCCNc3ccc4c(c3)c(=O)c(C(=O)O)cn4C3CC3)[C@H](C)O2)[C@H](C)[C@@H](O[C@@H]2O[C@H](C)C[C@H](N(C)C)[C@H]2O)[C@](C)(O)C[C@@H](C)CN(C)[C@H](C)[C@H]2OC(=O)O[C@@]21C | 2 µg/mL (≈ 1.79 µM) | 1 µg/mL (≈ 0.896 µM) | 2 µg/mL (≈ 1.79 µM) | ≤ 0.125 µg/mL | 0.25 µg/mL (≈ 0.224 µM) | ≤ 0.125 µg/mL | 0.25 µg/mL (≈ 0.224 µM) | 0.25 µg/mL (≈ 0.224 µM)
CC[C@H]1OC(=O)[C@H](C)[C@@H](O[C@H]2C[C@@](C)(OC)[C@@H](OC(=O)CCNCCNc3ccc4c(=O)c(C(=O)O)cn(CC)c4c3)[C@H](C)O2)[C@H](C)[C@@H](O[C@@H]2O[C@H](C)C[C@H](N(C)C)[C@H]2O)[C@](C)(O)C[C@@H](C)CN(C)[C@H](C)[C@@H](O)[C@]1(C)O | 4 µg/mL (≈ 3.71 µM) | 2 µg/mL (≈ 1.85 µM) | 4 µg/mL (≈ 3.71 µM) | ≤ 0.125 µg/mL | ≤ 0.125 µg/mL | ≤ 0.125 µg/mL | ≤ 0.125 µg/mL | ≤ 0.125 µg/mL
CC[C@H]1OC(=O)[C@H](C)[C@@H](O[C@H]2C[C@@](C)(OC)[C@@H](OC(=O)CCNCCNc3ccc4c(=O)c(C(=O)O)cn(C5CC5)c4c3)[C@H](C)O2)[C@H](C)[C@@H](O[C@@H]2O[C@H](C)C[C@H](N(C)C)[C@H]2O)[C@](C)(O)C[C@@H](C)CN(C)[C@H](C)[C@@H](O)[C@]1(C)O | 4 µg/mL (≈ 3.67 µM) | 1 µg/mL (≈ 0.917 µM) | 2 µg/mL (≈ 1.83 µM) | ≤ 0.125 µg/mL | ≤ 0.125 µg/mL | ≤ 0.125 µg/mL | ≤ 0.125 µg/mL | ≤ 0.125 µg/mL
CC[C@H]1OC(=O)[C@H](C)[C@@H](O[C@H]2C[C@@](C)(OC)[C@@H](OC(=O)CCNCCCCNc3cc4c(cc3F)c(=O)c(C(=O)O)cn4C3CC3)[C@H](C)O2)[C@H](C)[C@@H](O[C@@H]2O[C@H](C)C[C@H](N(C)C)[C@H]2O)[C@](C)(O)C[C@@H](C)C(=O)[C@H](C)[C@@H](O)[C@]1(C)O | 2 µg/mL (≈ 1.78 µM) | 2 µg/mL (≈ 1.78 µM) | > 64 µg/mL | 8 µg/mL (≈ 7.13 µM) | ≤ 0.125 µg/mL | ≤ 0.125 µg/mL | 2 µg/mL (≈ 1.78 µM) | 8 µg/mL (≈ 7.13 µM)
CC[C@H]1OC(=O)[C@H](C)[C@@H](O[C@H]2C[C@@](C)(OC)[C@@H](OC(=O)CCNCCNc3cc4c(=O)c(C(=O)O)cn(C5CC5)c4cc3Cl)[C@H](C)O2)[C@H](C)[C@@H](O[C@@H]2O[C@H](C)C[C@H](N(C)C)[C@H]2O)[C@](C)(O)C[C@@H](C)C(=O)[C@H](C)[C@@H](O)[C@]1(C)O | 2 µg/mL (≈ 1.8 µM) | 0.5 µg/mL (≈ 0.451 µM) | 4 µg/mL (≈ 3.6 µM) | ≤ 0.125 µg/mL | ≤ 0.125 µg/mL | ≤ 0.125 µg/mL | ≤ 0.125 µg/mL | ≤ 0.125 µg/mL
CC[C@H]1OC(=O)[C@H](C)[C@@H](O[C@H]2C[C@@](C)(OC)[C@@H](OC(=O)CCNCCNc3cc4c(=O)c(C(=O)O)cn(C5CC5)c4cc3Cl)[C@H](C)O2)[C@H](C)[C@@H](O[C@@H]2O[C@H](C)C[C@H](N(C)C)[C@H]2O)[C@](C)(O)C[C@@H](C)CN(C)[C@H](C)[C@H]2OC(=O)O[C@@]21C | 2 µg/mL (≈ 1.74 µM) | 0.5 µg/mL (≈ 0.434 µM) | 1 µg/mL (≈ 0.869 µM) | ≤ 0.125 µg/mL | ≤ 0.125 µg/mL | ≤ 0.125 µg/mL | ≤ 0.125 µg/mL | ≤ 0.125 µg/mL
CC[C@H]1OC(=O)[C@H](C)[C@@H](O[C@H]2C[C@@](C)(OC)[C@@H](OC(=O)CCNCCCCNc3ccc4c(=O)c(C(=O)O)cn(CC)c4c3)[C@H](C)O2)[C@H](C)[C@@H](O[C@@H]2O[C@H](C)C[C@H](N(C)C)[C@H]2O)[C@](C)(O)C[C@@H](C)CN(C)[C@H](C)[C@@H](O)[C@]1(C)O | > 32 µg/mL | 4 µg/mL (≈ 3.62 µM) | > 32 µg/mL | 8 µg/mL (≈ 7.23 µM) | 8 µg/mL (≈ 7.23 µM) | 1 µg/mL (≈ 0.904 µM) | 8 µg/mL (≈ 7.23 µM) | 2 µg/mL (≈ 1.81 µM)
CC[C@H]1OC(=O)[C@H](C)[C@@H](O[C@H]2C[C@@](C)(OC)[C@@H](OC(=O)CCNCCCCNc3ccc4c(=O)c(C(=O)O)cn(C5CC5)c4c3)[C@H](C)O2)[C@H](C)[C@@H](O[C@@H]2O[C@H](C)C[C@H](N(C)C)[C@H]2O)[C@](C)(O)C[C@@H](C)CN(C)[C@H](C)[C@@H](O)[C@]1(C)O | 8 µg/mL (≈ 7.15 µM) | 2 µg/mL (≈ 1.79 µM) | 8 µg/mL (≈ 7.15 µM) | 4 µg/mL (≈ 3.58 µM) | 1 µg/mL (≈ 0.894 µM) | 0.5 µg/mL (≈ 0.447 µM) | 8 µg/mL (≈ 7.15 µM) | 4 µg/mL (≈ 3.58 µM)
CC[C@H]1OC(=O)[C@H](C)[C@@H](O[C@H]2C[C@@](C)(OC)[C@@H](OC(=O)CCNCCCCNc3ccc4c(=O)c(C(=O)O)cn(CC)c4c3)[C@H](C)O2)[C@H](C)[C@@H](O[C@@H]2O[C@H](C)C[C@H](N(C)C)[C@H]2O)[C@](C)(O)C[C@@H](C)NC(=O)[C@H](C)[C@@H](O)[C@]1(C)O | > 32 µg/mL | 8 µg/mL (≈ 7.23 µM) | > 32 µg/mL | 32 µg/mL (≈ 28.9 µM) | 8 µg/mL (≈ 7.23 µM) | 2 µg/mL (≈ 1.81 µM) | 8 µg/mL (≈ 7.23 µM) | 16 µg/mL (≈ 14.5 µM)
CC[C@H]1OC(=O)[C@H](C)[C@@H](O[C@H]2C[C@@](C)(OC)[C@@H](OC(=O)CCN(C)CCNc3ccc4c(c3)c(=O)c(C(=O)O)cn4C3CC3)[C@H](C)O2)[C@H](C)[C@@H](O[C@@H]2O[C@H](C)C[C@H](N(C)C)[C@H]2O)[C@](C)(O)C[C@@H](C)CN(C)[C@H](C)[C@@H](O)[C@]1(C)O | 4 µg/mL (≈ 3.62 µM) | 1 µg/mL (≈ 0.905 µM) | 1 µg/mL (≈ 0.905 µM) | ≤ 0.125 µg/mL | 0.5 µg/mL (≈ 0.453 µM) | ≤ 0.125 µg/mL | 0.25 µg/mL (≈ 0.226 µM) | ≤ 0.125 µg/mL
CC[C@H]1OC(=O)[C@H](C)[C@@H](O[C@H]2C[C@@](C)(OC)[C@@H](O)[C@H](C)O2)[C@H](C)[C@@H](O[C@@H]2O[C@H](C)C[C@H](N(C)C)[C@H]2O)[C@](C)(OC)C[C@@H](C)C(=O)[C@H](C)[C@@H](O)[C@]1(C)O [CLARITHROMYCIN] | 8 µg/mL (≈ 10.7 µM) | > 64 µg/mL | > 64 µg/mL | > 16 µg/mL | 4 µg/mL (≈ 5.35 µM) | 4 µg/mL (≈ 5.35 µM) | > 64 µg/mL | > 16 µg/mL
CC[C@H]1OC(=O)[C@H](C)[C@@H](O[C@H]2C[C@@](C)(OC)[C@@H](OC(=O)CCN(C)CCNc3cc4c(=O)c(C(=O)OC)cn(C5CC5)c4cc3Cl)[C@H](C)O2)[C@H](C)[C@@H](O[C@@H]2O[C@H](C)C[C@H](N(C)C)[C@H]2O)[C@](C)(O)C[C@@H](C)CN(C)[C@H](C)[C@@H](O)[C@]1(C)O | 8 µg/mL (≈ 6.94 µM) | 16 µg/mL (≈ 13.9 µM) | > 64 µg/mL | 1 µg/mL (≈ 0.867 µM) | ≤ 0.125 µg/mL | ≤ 0.125 µg/mL | 0.5 µg/mL (≈ 0.434 µM) | 0.5 µg/mL (≈ 0.434 µM)
CC[C@H]1OC(=O)[C@H](C)[C@@H](O[C@H]2C[C@@](C)(OC)[C@@H](OC(=O)CCNCCNc3cc4c(=O)c(C(=O)O)cn(C5CC5)c4cc3Cl)[C@H](C)O2)[C@H](C)[C@@H](O[C@@H]2O[C@H](C)C[C@H](N(C)C)[C@H]2O)[C@](C)(O)C[C@@H](C)CN(C)[C@H](C)[C@@H](O)[C@]1(C)O | 1 µg/mL (≈ 0.889 µM) | 0.25 µg/mL (≈ 0.222 µM) | 0.5 µg/mL (≈ 0.445 µM) | ≤ 0.125 µg/mL | ≤ 0.125 µg/mL | ≤ 0.125 µg/mL | ≤ 0.125 µg/mL | ≤ 0.125 µg/mL
